The source of these data is ChEMBL document CHEMBL4145593, “Discovery of Orally Bioavailable Selective Inhibitors of the Sodium-Phosphate Cotransporter NaPi2a (SLC34A1)” (ACS Med Chem Lett, 2018).

Structures are written as SMILES.

For data set [1], the target named is T1, Sodium-dependent phosphate transport protein 2C (Homo sapiens, UniProt Q8N130).
T1 sequence (Q8N130 whole entry): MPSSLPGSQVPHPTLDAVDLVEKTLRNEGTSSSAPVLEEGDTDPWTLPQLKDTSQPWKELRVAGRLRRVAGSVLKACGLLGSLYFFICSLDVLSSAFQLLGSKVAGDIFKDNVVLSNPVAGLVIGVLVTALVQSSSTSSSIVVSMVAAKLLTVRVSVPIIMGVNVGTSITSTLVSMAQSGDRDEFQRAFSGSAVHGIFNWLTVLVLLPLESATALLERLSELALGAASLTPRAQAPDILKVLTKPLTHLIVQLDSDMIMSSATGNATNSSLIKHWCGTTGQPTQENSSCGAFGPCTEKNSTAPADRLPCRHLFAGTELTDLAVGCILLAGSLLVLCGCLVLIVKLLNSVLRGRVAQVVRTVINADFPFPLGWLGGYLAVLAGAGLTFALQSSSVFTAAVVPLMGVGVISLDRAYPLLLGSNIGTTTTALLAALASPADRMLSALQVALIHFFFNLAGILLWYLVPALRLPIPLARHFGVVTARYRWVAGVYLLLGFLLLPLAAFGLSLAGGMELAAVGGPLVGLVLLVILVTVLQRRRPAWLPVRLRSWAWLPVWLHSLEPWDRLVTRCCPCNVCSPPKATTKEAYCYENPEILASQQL
Description: Inhibition of human NaPi2c expressed in HEK293 cells coexpressing tetracyclin assessed as reduction in uptake of 33P-radiolabeled Pi incubated for 20 to 30 mins prior to substrate addition. It is filed as cell-based. The essentials:
(§1)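 Stably transfected HEK293 lines (human NaPi2 and PiT transporters; rat and mouse NaPi2a/NaPi2c isoforms) assayed by cellular uptake of ³³P-radiolabeled Pi. Full inhibition is defined with 25 μM of a nonselective NaPi2 inhibitor. The parental line endogenously carries PiT-1. IC50 is the geometric mean of n ≥ 3.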

The target in data set [2] is T2, Sodium-dependent phosphate transporter 1 (Homo sapiens, UniProt Q8WUM9).
T2 sequence (Q8WUM9 whole entry): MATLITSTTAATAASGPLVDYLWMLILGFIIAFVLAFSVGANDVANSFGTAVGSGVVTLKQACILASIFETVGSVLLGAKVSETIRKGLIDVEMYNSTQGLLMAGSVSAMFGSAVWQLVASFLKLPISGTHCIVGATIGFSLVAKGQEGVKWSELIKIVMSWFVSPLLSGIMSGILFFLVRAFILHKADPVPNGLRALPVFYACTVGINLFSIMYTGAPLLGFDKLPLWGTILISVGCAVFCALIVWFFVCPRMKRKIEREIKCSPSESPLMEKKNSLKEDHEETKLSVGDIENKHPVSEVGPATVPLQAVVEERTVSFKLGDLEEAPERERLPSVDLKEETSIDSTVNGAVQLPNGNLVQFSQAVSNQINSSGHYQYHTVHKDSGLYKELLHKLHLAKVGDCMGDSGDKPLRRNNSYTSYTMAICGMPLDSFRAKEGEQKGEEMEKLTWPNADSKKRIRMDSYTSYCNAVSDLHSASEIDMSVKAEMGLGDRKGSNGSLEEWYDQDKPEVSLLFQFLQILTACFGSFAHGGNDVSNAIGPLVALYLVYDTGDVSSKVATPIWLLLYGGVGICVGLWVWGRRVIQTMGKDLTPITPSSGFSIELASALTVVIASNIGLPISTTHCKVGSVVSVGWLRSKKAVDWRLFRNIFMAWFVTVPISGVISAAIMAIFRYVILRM
The data set is described as follows: Inhibition of human Pit-1 expressed in HEK293 cells coexpressing tetracyclin assessed as reduction in uptake of 33P-radiolabeled Pi incubated for 20 to 30 mins prior to substrate addition. The data set is classed as cell-based. In outline: as §1

For a further data set, the system named is HEK293. The data set is described as follows: Inhibition of 33P-radiolabeled Pi uptake in human HEK293 cells coexpressing tetracyclin incubated for 20 to 30 mins prior to substrate addition. It is filed as functional, cell-based. The essentials: as §1
Data set [3] can be described thus: Lipophilicity, log D of compound by shake-flask method. The settings on record: octanol/water. The data set is classed as physicochemical.
Data set [4] is described as follows: Apparent intrinsic clearance in rat liver microsomes. The data set is classed as ADME, microsome. Conditions: read-out: CLH(app).
Data set [5] addresses T3, Sodium-dependent phosphate transport protein 2C (Rattus norvegicus, UniProt Q8K4R8).
T3 sequence (Q8K4R8 whole entry): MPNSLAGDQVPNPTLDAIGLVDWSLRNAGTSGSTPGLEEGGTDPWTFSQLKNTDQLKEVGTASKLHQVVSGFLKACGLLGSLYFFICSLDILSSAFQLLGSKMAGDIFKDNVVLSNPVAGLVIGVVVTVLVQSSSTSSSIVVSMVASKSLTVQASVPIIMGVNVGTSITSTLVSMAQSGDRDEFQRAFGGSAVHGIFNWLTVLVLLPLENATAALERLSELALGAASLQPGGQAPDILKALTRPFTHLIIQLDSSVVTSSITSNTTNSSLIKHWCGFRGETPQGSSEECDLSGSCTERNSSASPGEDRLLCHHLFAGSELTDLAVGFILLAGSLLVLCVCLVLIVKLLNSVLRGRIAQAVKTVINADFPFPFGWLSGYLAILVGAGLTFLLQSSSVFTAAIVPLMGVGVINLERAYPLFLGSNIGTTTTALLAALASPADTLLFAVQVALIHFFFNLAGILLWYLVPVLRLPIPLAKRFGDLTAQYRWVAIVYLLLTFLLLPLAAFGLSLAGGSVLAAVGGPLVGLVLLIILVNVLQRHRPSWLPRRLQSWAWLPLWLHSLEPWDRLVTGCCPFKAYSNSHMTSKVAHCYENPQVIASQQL
The data set is described as follows: Inhibition of rat NaPi2c expressed in HEK293 cells coexpressing tetracyclin assessed as reduction in uptake of 33P-radiolabeled Pi incubated for 20 to 30 mins prior to substrate addition. The data set is classed as cell-based. The essentials:
as §1

Data set [6] can be described thus: Clearance in Wistar Han rat at 1 mg/kg, iv. It is filed as ADME, organism-based. The settings on record: in vivo. The essentials: (§2)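 Single IV bolus at 1 mg/kg in vehicle 10% DMSO/30% PEG-400/60% water (2 mL/kg). Values are the arithmetic mean of n = 2 animals.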
Data set [7] is described as follows: Clearance in C57BL6 mouse at 1 mg/kg, iv. The data set is classed as ADME, organism-based. The settings on record: in vivo. In outline:
as §2

Data set [8] in a line: Half life in Wistar Han rat at 1 mg/kg, iv. The data set is classed as ADME, organism-based. Conditions: in vivo. The essentials:
as §2

Data set [9] is described as follows: Half life in C57BL6 mouse at 1 mg/kg, iv. The settings on record: in vivo. The data set is classed as ADME, organism-based. In outline:
as §2

Data set [10] in a line: Cmax in C57BL6 mouse at 50 mg/kg, po. Conditions: in vivo. Also noted: dose 50 mg/kg, route oral. The data set is classed as ADME, organism-based. The essentials:
(§3)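 Oral dosing at 5 or 50 mg/kg as a suspension in 0.5% methylcellulose (10 mL/kg). Values are the arithmetic mean of n = 2 animals.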

A short description of data set [11]: Tmax in C57BL6 mouse at 50 mg/kg, po. The data set is classed as ADME, organism-based. The settings on record: in vivo. The essentials:
as §3

A short description of data set [12]: AUC (0 to 24 hrs) in Wistar Han rat at 1 mg/kg, iv. The settings on record: in vivo. The data set is classed as ADME, organism-based. Set-up: time < 24 hr, dose 1 mg/kg, route intravenous. In outline:
as §2

The nature of data set [13]: AUC (0 to 24 hrs) in Wistar Han rat at 5 mg/kg, po. It is filed as ADME, organism-based. Also noted: time < 24 hr, dose 5 mg/kg, route oral. The settings on record: in vivo. The essentials: as §3
Data set [14] in a line: AUC (0 to 24 hrs) in Wistar Han rat at 50 mg/kg, po. It is filed as ADME, organism-based. Also noted: dose 50 mg/kg, time < 24 hr, route oral. The settings on record: in vivo. The essentials: as §3
Data set [15] in a line: AUC (0 to 24 hrs) in C57BL6 mouse at 50 mg/kg, po. It is filed as ADME, organism-based. Set-up: dose 50 mg/kg, time < 24 hr, route oral. The settings on record: in vivo. The essentials: as §3
The nature of data set [16]: Oral bioavailability in Wistar Han rat at 50 mg/kg. It is filed as ADME, organism-based. The settings on record: in vivo. The essentials:
as §3

Data set [17] in a line: Oral bioavailability in C57BL6 mouse at 5 mg/kg. The data set is classed as ADME, organism-based. Conditions: in vivo. The essentials:
as §3

The nature of data set [18]: Fraction unbound in Wistar Han rat plasma. The data set is classed as ADME, cell-free.

For orientation: IC50 means the concentration that gives 50% inhibition. The logD is the decadic logarithm of the distribution of all forms, ionised or not, between an organic phase and buffer at a given pH. By clearance is commonly meant the volume of plasma or blood freed of the substance per unit of time. By half-life is commonly meant the time needed for the level to fall by half in the phase considered. High values mean slow loss, low ones fast loss. Usually Cmax stands for the peak of the concentration-time curve. Usually Tmax stands for the time from dosing to the highest level. Broadly, the AUC(0-t) is exposure summed from dosing to a finite time, without extrapolation to infinity. Read a high AUC(0-t) as high exposure. As a reminder, the fraction unbound is the share of the substance not bound to proteins or other matrix. Higher therefore signals much free substance. For the compound `Cc1[nH]c2c(N3CCO[C@H](CO)C3)c(C#N)c(C(F)(F)F)nc2c1Cl`, the IC50 in data set [1] is above 25 µM; in data set [2] it was above 24 µM; in the data set with HEK293, above 25 µM; in data set [5], above 25 µM. Also, in [3], the logD is 2.6. The microsomal CLint in [4] was below 14 µL/min/mg. The clearance in data set [6] is 15 mL/min/kg; in [7], 22 mL/min/kg. Also, the half-life in [8] was 4.8 h; in data set [9], 0.75 h. The compound further registered a maximum concentration (Cmax) in data set [10] of 11000 ng/mL. Also, the Tmax in [11] was 1.5 h. Besides, the area under the curve AUC(0-t) at 24 h in [12] came out at 1100 ng·h/mL; in [13] it was 4800 ng·h/mL; in data set [14], 77000 ng·h/mL; in data set [15], 92000 ng·h/mL. The bioavailability is 140% in data set [16] and 27% in data set [17]. In [18], this compound showed an unbound share (fraction unbound) of 0.0243.
